ChEMBL document CHEMBL1156597, “Structure-activity relationship of kahalalide F synthetic analogues” (J Med Chem, 2008)

Legend:
DU-145 = assay: Cytotoxicity against human DU145 cells after 48 hrs by SRB assay; format: functional, cell-based; conditions: Homo sapiens, DU-145, 48 h; for CC50: read-out: LC50 (the source's name)
How it was run: (§1)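 Cells grown in RPMI 1640 with 10% FBS and penicillin/streptomycin at 37 °C and 5% CO₂, trypsinized, then seeded at 5 × 10³/well. After 18 h drug-free attachment, samples in DMSO/EtOH/PBS (0.5:0.5:99) were added for 48 h continuous exposure. Cells were fixed with cold TCA (1 h, 4 °C) and stained with SRB (10 min). Tris-solubilized stain read at 490 nm. Triplicate wells, mean ± SD; GI₅₀ derived.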

LNCaP = assay: Cytotoxicity against human LNcaP cells after 48 hrs by SRB assay; format: functional; conditions: for CC50: read-out: LC50 (the source's name); how it was run: as §1
[1] = Cytotoxicity against human IGROV cells after 48 hrs by SRB assay; format: functional; conditions: for CC50: read-out: LC50 (the source's name); how it was run: as §1
[2] = Cytotoxicity against human IGROV-ET cells after 48 hrs by SRB assay; format: functional; conditions: for CC50: read-out: LC50 (the source's name); how it was run: as §1
SK-BR-3 = assay: Cytotoxicity against human SKBR3 cells after 48 hrs by SRB assay; format: functional; conditions: SK-BR-3, 48 h; for GI50: read-out: GI50; for CC50: read-out: LC50 (the source's name); how it was run: as §1
SK-MEL-28 = assay: Cytotoxicity against human SK-MEL-28 cells after 48 hrs by SRB assay; format: functional, cell-based; conditions: Homo sapiens, SK-MEL-28, 48 h; for CC50: read-out: LC50 (the source's name); how it was run: as §1
A549 = assay: Cytotoxicity against human A549 cells after 48 hrs by SRB assay; format: functional, cell-based; conditions: Homo sapiens, A549, 48 h; how it was run: as §1
K562 = assay: Cytotoxicity against human K562 cells after 48 hrs by SRB assay; format: functional; conditions: K562, 48 h; for CC50: read-out: LC50 (the source's name); how it was run: as §1
PANC-1 = assay: Cytotoxicity against human PANC1 cells after 48 hrs by SRB assay; format: functional; conditions: PANC-1, 48 h; for CC50: read-out: LC50 (the source's name); how it was run: as §1
HT-29 = assay: Cytotoxicity against human HT29 cells after 48 hrs by SRB assay; format: functional, cell-based; conditions: Homo sapiens, HT-29, 48 h; for CC50: read-out: LC50 (the source's name); how it was run: as §1
LoVo [3] = assay: Cytotoxicity against human LoVo cells after 48 hrs by SRB assay; format: functional; conditions: for CC50: read-out: LC50 (the source's name)
HeLa = assay: Cytotoxicity against human HeLa cells after 48 hrs by SRB assay; format: functional; conditions: for CC50: read-out: LC50 (the source's name); how it was run: as §1
[4] = Cytotoxicity against human HeLa-APL cells after 48 hrs by SRB assay; format: functional; how it was run: as §1
LoVo [5] = assay: Cytotoxicity against human doxorubicin resistant LoVo cells after 48 hrs by SRB assay; format: functional; how it was run: as §1

Row | SMILES | CC50 (DU-145) | GI50 (LNCaP) | TGI (LNCaP) | CC50 (LNCaP) | GI50 ([1]; read-out: GI50) | CC50 [1] | GI50 ([2]; read-out: GI50) | CC50 [2] | CC50 (SK-BR-3) | GI50 (SK-MEL-28; read-out: GI50) | CC50 (SK-MEL-28) | LC50 (A549) | GI50 (A549; read-out: GI50) | CC50 (K562) | CC50 (PANC-1) | CC50 (HT-29) | GI50 (LoVo [3]) | CC50 (LoVo [3]) | CC50 (HeLa) | LC50 (concentration giving 50% net cell kill) [4] | also measured
1 | C/C=C1\NC(=O)[C@H](Cc2ccccc2)NC(=O)[C@@H](C(C)C)NC(=O)[C@@H]([C@H](C)CC)NC(=O)[C@H](NC(=O)[C@H](NC(=O)[C@H](CCCN)NC(=O)[C@H]2CCCN2C(=O)[C@H](NC(=O)[C@@H](NC(=O)[C@@H](NC(=O)[C@H](NC(=O)Cc2cc(F)cc(F)c2)C(C)C)[C@@H](C)O)C(C)C)C(C)C)[C@H](C)CC)[C@H](C)OC(=O)[C@H](C(C)C)NC1=O | 1600 nM | 1650 nM | 3140 nM | 1490 nM | 1370 nM | 426 nM | 889 nM | 520 nM | 1490 nM | 2340 nM | 1400 nM | 1120 nM | 1620 nM | 2370 nM | 2460 nM | 556 nM | 794 nM | 2200 nM | 1010 nM | 1290 nM | TGI (DU-145): 3690 nM; GI50 (DU-145; read-out: GI50): 1840 nM; GI50 [1]: 692 nM; GI50 [2]: 679 nM; TGI (SK-BR-3): 1710 nM; GI50 (SK-BR-3): 1270 nM; TGI (SK-MEL-28): 2930 nM; TGI (A549): 1350 nM; TGI (LoVo [3]): 1480 nM; GI50 (HeLa): 1410 nM; TGI (HeLa): 1350 nM; GI50 [4]: 2020 nM; TGI [4]: 2960 nM
2 | C/C=C1\NC(=O)[C@H](Cc2ccccc2)NC(=O)[C@@H](C(C)C)NC(=O)[C@@H]([C@H](C)CC)NC(=O)[C@H](NC(=O)[C@H](NC(=O)[C@H](CCCC[N+](C)(C)C)NC(=O)[C@H]2CCCN2C(=O)[C@H](NC(=O)[C@@H](NC(=O)[C@@H](NC(=O)[C@H](NC(=O)CC[C@@H](C)CC)C(C)C)[C@@H](C)O)C(C)C)C(C)C)[C@H](C)CC)[C@H](C)OC(=O)[C@H](C(C)C)NC1=O | 880 nM | 1060 nM | 1060 nM | 1060 nM | 612 nM | 391 nM | 639 nM | 446 nM | 369 nM | 1110 nM | 863 nM | 1120 nM | 1390 nM | 2340 nM | 2440 nM | 476 nM | 361 nM | 347 nM | 689 nM | 859 nM | GI50 (DU-145): 948 nM; GI50 (DU-145; read-out: GI50): 1020 nM; GI50 [1]: 470 nM; GI50 [2]: 532 nM; TGI (SK-BR-3): 363 nM; GI50 (SK-BR-3): 372 nM; GI50 (SK-MEL-28): 979 nM; TGI (A549): 1240 nM; GI50 (K562): 1840 nM; TGI (K562): 3310 nM; GI50 (PANC-1): 4160 nM; TGI (PANC-1): 4730 nM; GI50 (HT-29): 786 nM; TGI (HT-29): 754 nM; TGI (LoVo [3]): 353 nM; GI50 (HeLa): 943 nM; TGI (HeLa): 809 nM; GI50 [4]: 1110 nM; TGI [4]: 979 nM
3 | C/C=C1\NC(=O)[C@H](Cc2ccccc2)NC(=O)[C@@H](C(C)C)NC(=O)[C@@H]([C@H](C)CC)NC(=O)[C@H](NC(=O)[C@H](NC(=O)[C@H](CCCN)NC(=O)[C@H]2CCCN2C(=O)[C@H](NC(=O)[C@H](CCC(N)=O)NC(=O)[C@@H](NC(=O)[C@H](NC(=O)CCCC(C)C)C(C)C)[C@@H](C)O)C(C)C)[C@H](C)CC)[C@H](C)OC(=O)[C@H](C(C)C)NC1=O | 1620 nM | 3120 nM | 3170 nM | 1510 nM |  | 619 nM |  | 689 nM | 2720 nM |  | 1410 nM | 1870 nM |  | 2390 nM | 2480 nM | 869 nM |  | 4690 nM | 1020 nM | 1300 nM | 
4 | C/C=C1\NC(=O)[C@H](Cc2ccccc2)NC(=O)[C@@H](C(C)C)NC(=O)[C@@H]([C@H](C)CC)NC(=O)[C@H](NC(=O)[C@H](NC(=O)[C@H](CCCN)NC(=O)[C@H]2CCCN2C(=O)[C@H](NC(=O)[C@H](CC(C)C)NC(=O)[C@@H](NC(=O)[C@H](NC(=O)CCCC(C)C)C(C)C)[C@@H](C)O)C(C)C)[C@H](C)CC)[C@H](C)OC(=O)[C@H](C(C)C)NC1=O | 863 nM | 1030 nM | 1120 nM | 1230 nM | 464 nM | 375 nM | 350 nM | 383 nM | 689 nM | 964 nM | 8750 nM | 1110 nM | 1280 nM | 2300 nM | 2510 nM | 479 nM | 312 nM | 337 nM | 765 nM | 807 nM | GI50 (DU-145): 903 nM; GI50 (DU-145; read-out: GI50): 941 nM; TGI [1]: 4020 nM; TGI [2]: 380 nM; TGI (SK-BR-3): 482 nM; GI50 (SK-BR-3): 445 nM; TGI (SK-MEL-28): 9120 nM; TGI (A549): 1190 nM; GI50 (K562): 2100 nM; TGI (K562): 2210 nM; GI50 (PANC-1): 3290 nM; TGI (PANC-1): 4870 nM; GI50 (HT-29): 612 nM; TGI (HT-29): 679 nM; TGI (LoVo [3]): 324 nM; GI50 (HeLa): 1020 nM; TGI (HeLa): 887 nM; GI50 [4]: 939 nM; TGI [4]: 871 nM
5 | C/C=C1\NC(=O)[C@H](Cc2ccccc2)NC(=O)[C@@H](C(C)C)NC(=O)[C@@H]([C@H](C)CC)NC(=O)[C@H](NC(=O)[C@H](NC(=O)[C@H](CCCN)NC(=O)[C@H]2CCCN2C(=O)[C@H](NC(=O)[C@@H](NC(=O)[C@@H](NC(=O)[C@H](NC(=O)c2ccc(C(F)(F)F)cc2)C(C)C)[C@@H](C)O)C(C)C)C(C)C)[C@H](C)CC)[C@H](C)OC(=O)[C@H](C(C)C)NC1=O | 800 nM | 341 nM | 621 nM | 799 nM | 247 nM | 321 nM | 140 nM | 294 nM | 223 nM | 839 nM | 809 nM | 473 nM | 202 nM | 2340 nM | 2430 nM | 76.5 nM | 253 nM | 286 nM | 601 nM | 717 nM | GI50 (DU-145): 685 nM; GI50 (DU-145; read-out: GI50): 310 nM; GI50 [1]: 236 nM; GI50 [2]: 223 nM; TGI (SK-BR-3): 289 nM; GI50 (SK-BR-3): 303 nM; GI50 (SK-MEL-28): 823 nM; GI50 (A549): 254 nM; GI50 (PANC-1): 1840 nM; TGI (PANC-1): 2260 nM; TGI (LoVo [3]): 268 nM; GI50 (HeLa): 348 nM; TGI (HeLa): 526 nM; GI50 [4]: 519 nM; TGI [4]: 665 nM
6 | C/C=C1\NC(=O)[C@H](Cc2ccccc2)NC(=O)[C@@H](C(C)C)NC(=O)[C@@H]([C@H](C)CC)NC(=O)[C@H](NC(=O)[C@H](NC(=O)[C@H](CCCN)NC(=O)[C@H]2CCCN2C(=O)[C@H](NC(=O)[C@@H]2CCCN2C(=O)[C@@H](NC(=O)[C@H](NC(=O)CCCC(C)C)C(C)C)[C@@H](C)O)C(C)C)[C@H](C)CC)[C@H](C)OC(=O)[C@H](C(C)C)NC1=O | 1650 nM | 347 nM | 3240 nM | 1540 nM |  | 632 nM |  | 703 nM | 2780 nM |  | 1440 nM | 1910 nM |  | 2440 nM | 2540 nM | 887 nM |  | 4790 nM | 1040 nM | 1320 nM | 
7 | C/C=C1\NC(=O)[C@H](Cc2ccccc2)NC(=O)[C@@H](C(C)C)NC(=O)[C@@H]([C@H](C)CC)NC(=O)[C@H](NC(=O)[C@H](NC(=O)[C@H](CCCN)NC(=O)[C@H]2CCCCN2C(=O)[C@H](NC(=O)[C@@H](NC(=O)[C@@H](NC(=O)[C@H](NC(=O)CC[C@@H](C)CC)C(C)C)[C@@H](C)O)C(C)C)C(C)C)[C@H](C)CC)[C@H](C)OC(=O)[C@H](C(C)C)NC1=O | 1300 nM |  |  | 1310 nM | 1390 nM | 487 nM | 894 nM | 483 nM |  | 1590 nM | 1360 nM | 6720 nM | 8000 nM | 2160 nM | 2020 nM | 447 nM | 2250 nM | 678 nM | 1080 nM | 978 nM | GI50 [1]: 786 nM; GI50 [2]: 632 nM; TGI (SK-MEL-28): 1470 nM; TGI (A549): 8700 nM; TGI (LoVo [3]): 2340 nM; GI50 (LoVo [5]): 1220 nM; TGI (LoVo [5]): 1820 nM; CC50 (LoVo [5]; read-out: LC50 (the source's name)): 1700 nM; GI50 (HeLa): 3080 nM; TGI (HeLa): 2660 nM; GI50 [4]: 1510 nM; TGI [4]: 1450 nM
